Results pooled from the literature.
Each line is one published result; the experiments were not run side by side.
Target: Serine/threonine-protein kinase Nek1 (NEK1, Homo sapiens, UniProt Q96PY6)
One construct used (Q96PY6 1-1258): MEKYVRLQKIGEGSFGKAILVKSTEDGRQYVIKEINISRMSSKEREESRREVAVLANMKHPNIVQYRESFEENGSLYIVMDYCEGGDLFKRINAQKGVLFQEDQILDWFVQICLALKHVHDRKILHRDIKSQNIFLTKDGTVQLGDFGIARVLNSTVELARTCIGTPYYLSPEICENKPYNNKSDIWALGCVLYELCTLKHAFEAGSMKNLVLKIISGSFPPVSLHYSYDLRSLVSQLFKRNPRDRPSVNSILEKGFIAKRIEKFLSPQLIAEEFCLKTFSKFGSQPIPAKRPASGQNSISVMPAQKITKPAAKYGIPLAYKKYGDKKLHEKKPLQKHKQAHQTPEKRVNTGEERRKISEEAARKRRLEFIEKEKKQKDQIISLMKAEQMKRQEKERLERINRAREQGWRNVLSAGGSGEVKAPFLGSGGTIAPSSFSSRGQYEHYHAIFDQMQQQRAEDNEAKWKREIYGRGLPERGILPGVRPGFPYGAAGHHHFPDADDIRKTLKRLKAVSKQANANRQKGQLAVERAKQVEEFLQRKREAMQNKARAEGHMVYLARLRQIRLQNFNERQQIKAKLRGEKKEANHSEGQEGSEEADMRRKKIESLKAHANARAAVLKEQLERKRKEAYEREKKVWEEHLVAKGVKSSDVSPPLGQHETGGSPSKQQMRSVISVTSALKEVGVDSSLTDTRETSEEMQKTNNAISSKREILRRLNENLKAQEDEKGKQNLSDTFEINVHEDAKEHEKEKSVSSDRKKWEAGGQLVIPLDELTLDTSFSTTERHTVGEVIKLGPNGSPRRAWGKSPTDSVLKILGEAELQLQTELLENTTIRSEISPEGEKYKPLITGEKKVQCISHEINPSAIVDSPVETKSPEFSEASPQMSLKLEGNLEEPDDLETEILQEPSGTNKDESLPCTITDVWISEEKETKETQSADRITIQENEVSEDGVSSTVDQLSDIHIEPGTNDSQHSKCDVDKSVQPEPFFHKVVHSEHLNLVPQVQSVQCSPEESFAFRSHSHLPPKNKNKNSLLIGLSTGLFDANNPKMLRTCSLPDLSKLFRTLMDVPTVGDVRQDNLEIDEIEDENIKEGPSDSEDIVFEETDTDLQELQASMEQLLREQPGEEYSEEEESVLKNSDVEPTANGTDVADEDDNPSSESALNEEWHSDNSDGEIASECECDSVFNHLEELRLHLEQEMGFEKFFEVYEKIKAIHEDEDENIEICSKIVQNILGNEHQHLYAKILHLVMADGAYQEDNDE

SMILES	observed	technique	tested at	remaining binding [%]
N[C@H]1CCN(c2nccc(-c3cnn4ncccc34)n2)C1	binding	–	1 µM	97
FC(F)(F)Oc1cccc(-c2cnc3ccc(-c4ccncc4)nn23)c1	cell-free assay	competition with immobilised ligand	5 µM	78
O=C(NCCCN1CCOCC1)c1ccc(Nc2ncc(Cl)c(-c3ccc(Cl)s3)n2)cc1	binding	competition with immobilised ligand	1 µM	76
CC1CCCN1c1nccc(-c2cnn3ncccc23)n1 (stereo not shown)	binding	–	1 µM	100
O=C(NS(=O)(=O)c1ccc(NCC2CCOCC2)c([N+](=O)[O-])c1)c1ccc(N2CCN(Cc3ccc(C(F)(F)F)cc3-c3ccc(Cl)cc3)CC2)cc1Oc1cnc2[nH]ccc2c1	cell-free assay	competition with immobilised ligand	1 µM	99
CN(C)c1nccc(-c2cnc3ncccn23)n1	binding	–	1 µM	100
Cc1cnc(Nc2ccc(C(=O)N3CCC(N4CCCC4)CC3)cc2)nc1-c1cc2ccccc2s1	binding	competition with immobilised ligand	1 µM	18
c1cncc(-c2cccc(Nc3nccc(NC4CCCCC4)n3)c2)c1	binding	competition with immobilised ligand	10 µM	91
C[C@H]1CCN(c2nccc(-c3cnn4ncccc34)n2)C1	binding	–	1 µM	100
CS(=O)(=O)NCC[C@H](NC(=O)c1cncc2c1cnn2-c1ccc(F)cc1)c1ccnc(S(C)(=O)=O)c1	cell-free assay	competition with immobilised ligand	1 µM	45
O=C(Nc1c[nH]nc1C(=O)NC1CCNCC1)c1cc(F)cc(F)c1	binding	competition with immobilised ligand	1 µM	100
CN(C)C(=O)Cn1cc(-c2nc([C@@](C)(c3ccc(-c4cnc(N)nc4)cc3)C3CC3)no2)cn1	cell-free assay	competition with immobilised ligand	1 µM	100
CN(c1nccc(-c2cnn3ncccc23)n1)C1CC1	binding	–	1 µM	100
Cn1cc(Cl)c2c(Oc3c(F)cc(Nc4cc(Cl)nc(N)n4)cc3F)ccnc21	cell-free assay	competition with immobilised ligand	0.1 µM	100
O=C(c1ccc(Nc2ncc(Cl)c(-c3cc4ccccc4s3)n2)cc1)N1CCC(N2CCCC2)CC1	binding	competition with immobilised ligand	1 µM	27
C[C@@H](c1ccc(-n2cnc3c(N)ncnc32)cc1)N1CCc2nn(C)c(Cc3ccccc3)c2C1=O	binding	competition with immobilised ligand	0.1 µM	87
NS(=O)(=O)c1cc(NC(=O)C2(c3ccccc3Cl)CC2)ccc1Oc1cccc(Cl)c1	cell-free assay	competition with immobilised ligand	1 µM	100
F[C@@H]1CCN(c2nccc(-c3cnn4ncccc34)n2)C1	binding	–	1 µM	100
CNC(=O)[C@@H]1CC[C@@H](n2c(-c3ccc4cnccc4c3)nc3ccc(C(=O)NCc4cccc(C(N)=O)c4)cc32)C1	binding	competition with immobilised ligand	1 µM	100
CN(CCCC(F)(F)F)c1nccc(-c2cnn3ncccc23)n1	binding	–	1 µM	100
O=C(O)c1cc(-c2ccc(C3CCNCC3)cc2)c2ccc(-c3ccc(C(F)(F)F)cc3)cc2c1	cell-free assay	competition with immobilised ligand	1 µM	100
COc1cnc(Nc2cccc(S(N)(=O)=O)c2)nc1N1CCN(c2ccccc2)CC1	binding	competition with immobilised ligand	1 µM	92
